Experimental data pooled from the literature.
Lines come from different studies, so protocols differ. pEC50: −log10 of the molar value.

CC1CCC2(CC1)SC(C)C(=O)N2NC(=O)c1[nH]c2ccc(Cl)cc2c1-c1ccccc1 (stereo not drawn)
pEC50 (Enterovirus B; viral replication, inhibitor; Vero, B4): < 4.00

CSc1ccc(/C=C/c2cc(/C=C3\Sc4ccccc4N3CCCN3CCCC3)c3ccccc3[n+]2C)cc1.[I-]
MIC (Acinetobacter baumannii; microbial growth, broth dilution; ATCC19606; drug-resistant strain): 64 µg/mL

O=C(Nc1cccc(-c2cc(C(=O)O)no2)c1)Nc1ccc(Cl)c(Cl)c1
MIC (Acinetobacter baumannii; microbial growth, broth dilution; BAA1605): > 64 µg/mL

C[n+]1c(/C=C/c2ccc(O)cc2)cc(/C=C2\Sc3ccccc3N2CCCN2CCOCC2)c2ccccc21.[I-]
MIC (Acinetobacter baumannii; microbial growth, broth dilution; ATCC19606; drug-resistant strain): > 64 µg/mL

COC(=O)c1cc(-c2cccc(NC(=S)Nc3ccc(OC)cc3)c2)on1
MIC (Acinetobacter baumannii; microbial growth, broth dilution; BAA1605): > 64 µg/mL

C=C1CC[C@H](O)C/C1=C/C=C1\CCC[C@]2(C)[C@@H]([C@H](C)/C=C/[C@H](C)C(C)C)CC[C@@H]12
pEC50 (Hepatitis C virus; viral replication, inhibitor, luciferase; GETYPE2A; 72 h, replicon): 4.85

COC(=O)c1cc(-c2cccc(NC(=S)Nc3ccc(F)cc3)c2)on1
MIC (Acinetobacter baumannii; microbial growth, broth dilution; BAA1605): > 64 µg/mL

CC1SC2(CCCCC2)N(NC(=O)c2[nH]c3ccc(Cl)cc3c2-c2ccccc2)C1=O (stereo not drawn)
pEC50 (Enterovirus B; viral replication, inhibitor; Vero, B4): < 4.00

COC(=O)c1cc(-c2cccc(NC(=O)Nc3ccccc3)c2)on1
MIC (Acinetobacter baumannii; microbial growth, broth dilution; BAA1605): > 64 µg/mL

O=C(NN1C(=O)CSC12CCC(c1ccccc1)CC2)c1[nH]c2ccc(Cl)cc2c1-c1ccccc1 (stereo not drawn)
pEC50 (Enterovirus B; viral replication, inhibitor; Vero, B4): < 4.00

COC(=O)c1cc(-c2cccc(NC(=O)Nc3ccc(F)cc3)c2)on1
MIC (Acinetobacter baumannii; microbial growth, broth dilution; BAA1605): > 64 µg/mL

C[n+]1c(/C=C/c2ccc(O)cc2)cc(/C=C2\Sc3ccccc3N2CCCN2CCCC2)c2ccccc21.[I-]
MIC (Acinetobacter baumannii; microbial growth, broth dilution; ATCC19606; drug-resistant strain): > 64 µg/mL

CC(C)S(=O)(=O)n1c(N)nc2ccc(/C(=N/O)c3ccccc3)cc21
pEC50 (Enterovirus B; viral replication, inhibitor; Vero 76, B3): > 8.00

COC(=O)c1cc(-c2cccc(NC(=O)Nc3c(C)cccc3C)c2)on1
MIC (Acinetobacter baumannii; microbial growth, broth dilution; BAA1605): > 64 µg/mL

C=C1/C(=C\C=C2/CCC[C@]3(C)[C@@H]([C@H](C)CCCC(C)(C)O)CC[C@@H]23)C[C@@H](O)C[C@@H]1O
pEC50 (Hepatitis C virus; viral replication, inhibitor, luciferase; GETYPE2A; 5 days, replicon): 5.33

COc1cccc(OC)c1C(=O)N[C@@H]1C(=O)N2[C@@H]1SC(C)(C)[C@@H]2C(=O)O
MIC (Acinetobacter baumannii; microbial growth, broth dilution; ATCC19606; drug-resistant strain): > 256 µg/mL

CC1CCC2(CC1)SCC(=O)N2NC(=O)c1[nH]c2ccc(Cl)cc2c1-c1ccccc1 (stereo not drawn)
pEC50 (Enterovirus B; viral replication, inhibitor; Vero, B4): < 4.00

CC(C)(CO)C(=O)SCCOP(=O)(NCc1ccccc1)OC[C@H]1O[C@@H](n2cnc3c(=O)[nH]c(N)nc32)[C@](C)(O)[C@@H]1O (mixture of isomers)
EC90 (Hepatitis C virus; viral replication, inhibitor; Huh-7, GETYPE1; replicon): 0.9 µM

CCCC1CCC2(CC1)SCC(=O)N2NC(=O)c1[nH]c2ccc(Cl)cc2c1-c1ccccc1 (stereo not drawn)
pEC50 (Enterovirus B; viral replication, inhibitor; Vero, B4): < 4.00

COc1nc(N)nc2c1ncn2[C@@H]1O[C@H](COP(=O)(N[C@@H](C)C(=O)OCC(C)(C)C)Oc2cccc3ccccc23)[C@@H](O)[C@@]1(C)O (stereo partly drawn)
EC90 (Hepatitis C virus; viral replication, inhibitor; GETYPE2A; 96 h, replicon): 0.0128 µM

CC1CC(C)(C)CC2(C1)SCC(=O)N2NC(=O)c1[nH]c2ccc(Cl)cc2c1-c1ccccc1 (stereo not drawn)
pEC50 (Enterovirus B; viral replication, inhibitor; Vero, B4): < 4.00

Cc1c(NN=C(C#N)C2=NC(=O)CS2)c(=O)n(-c2ccccc2)n1C
inhibition zone (Acinetobacter baumannii; microbial growth, well diffusion; 100000 µg/mL): 27 mm

C=C1CC[C@H](O)C/C1=C/C=C1\CCC[C@]2(C)[C@@H]([C@H](C)CCCC(C)C)CC[C@@H]12
pEC50 (Hepatitis C virus; viral replication, inhibitor, luciferase; BM4-5, GETYPE1B; 5 days, replicon): 5.42

CC1SC2(CCCC2)N(NC(=O)c2[nH]c3ccc(Cl)cc3c2-c2ccccc2)C1=O (stereo not drawn)
pEC50 (Enterovirus B; viral replication, inhibitor; Vero, B4): < 4.00

COC(=O)c1cc(-c2cccc(NC(=O)Nc3cccc(F)c3)c2)on1
MIC (Acinetobacter baumannii; microbial growth, broth dilution; BAA1605): > 64 µg/mL

O=C(NN1C(=O)CSC12CCCCC2)c1[nH]c2ccc(Cl)cc2c1-c1ccccc1
pEC50 (Enterovirus B; viral replication, inhibitor; Vero, B4): < 4.00

COC(=O)c1cc(-c2cccc(NC(=O)Nc3cccc(C(F)(F)F)c3)c2)on1
MIC (Acinetobacter baumannii; microbial growth, broth dilution; BAA1605): > 64 µg/mL
